# Measurements published in ChEMBL document CHEMBL1142706, “Synthesis and evaluation of (pyridylmethylene)tetrahydronaphthalenes/-indanes and structurally modified derivatives: potent and selective inhibitors of aldosterone synthase” (J Med Chem, 2005).
# What was measured:
# Aromatase = biological target: T1, Aromatase (Homo sapiens, UniProt P11511); assay: In vitro inhibitory concentration against human placental CYP19 incubated with 500 nM of substrate androstenedione in presence of the compound
# T1 sequence (P11511 whole entry): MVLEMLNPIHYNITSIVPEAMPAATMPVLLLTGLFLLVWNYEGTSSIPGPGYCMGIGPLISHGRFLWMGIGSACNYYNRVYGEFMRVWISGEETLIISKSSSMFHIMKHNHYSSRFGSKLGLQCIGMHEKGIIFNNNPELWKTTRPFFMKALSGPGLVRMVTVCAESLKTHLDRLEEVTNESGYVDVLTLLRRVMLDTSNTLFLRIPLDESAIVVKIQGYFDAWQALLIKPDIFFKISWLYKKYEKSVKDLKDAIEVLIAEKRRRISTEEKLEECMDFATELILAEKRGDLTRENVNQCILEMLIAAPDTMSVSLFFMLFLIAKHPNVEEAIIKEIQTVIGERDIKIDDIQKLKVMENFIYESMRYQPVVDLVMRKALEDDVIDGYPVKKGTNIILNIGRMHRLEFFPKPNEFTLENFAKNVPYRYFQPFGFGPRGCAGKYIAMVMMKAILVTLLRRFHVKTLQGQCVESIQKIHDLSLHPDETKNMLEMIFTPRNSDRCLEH
# [1] = biological target: T2, Cytochrome P450 11B2, mitochondrial (Homo sapiens, UniProt P19099); assay: In vitro inhibition of human CYP11B2 expressed in Schizosaccharomyces pombe incubated with 100 nM of substrate deoxy-corticosterone in presence of 500 nM of compound
# T2 sequence (P19099 whole entry): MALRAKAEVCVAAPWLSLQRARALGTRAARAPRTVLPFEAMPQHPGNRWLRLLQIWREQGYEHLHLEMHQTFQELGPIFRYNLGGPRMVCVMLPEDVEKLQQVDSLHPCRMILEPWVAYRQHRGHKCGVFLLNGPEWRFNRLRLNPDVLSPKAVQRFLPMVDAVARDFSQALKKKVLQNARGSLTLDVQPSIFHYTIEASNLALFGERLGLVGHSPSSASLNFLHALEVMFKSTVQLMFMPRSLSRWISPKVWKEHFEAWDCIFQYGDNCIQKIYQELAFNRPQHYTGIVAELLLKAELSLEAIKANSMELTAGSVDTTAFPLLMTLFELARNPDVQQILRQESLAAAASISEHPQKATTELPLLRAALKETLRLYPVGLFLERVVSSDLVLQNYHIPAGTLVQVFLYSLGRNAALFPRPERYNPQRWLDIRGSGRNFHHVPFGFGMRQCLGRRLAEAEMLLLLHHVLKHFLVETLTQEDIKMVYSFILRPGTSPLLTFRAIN
# [2] = biological target: T2, Cytochrome P450 11B2, mitochondrial; assay: In vitro inhibitory concentration against human CYP11B2 expressed in V79MZh hamster fibroblasts incubated with 100 nM of substrate deoxy-corticosterone in presence of the compound
# How it was run: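 Intact V79 MZh hamster fibroblasts expressing human CYP11B1 or CYP11B2, incubated with [4-14C]-11-deoxycorticosterone (100 nM) and inhibitor at no fewer than three concentrations to give IC50. Stopped with ethyl acetate, shaken, centrifuged (10 000g, 2 min); steroids in organic phase analysed by HPTLC/phosphoimager. Mean of four determinations, standard deviation less than 5%.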
# Homo sapiens = species on record: Homo sapiens; assay: In vitro IC50 ratio against human CYP11B1 to that of human CYP11B2
# How it was run: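 IC50 ratio from V79 MZh hamster fibroblasts expressing human CYP11B1 or CYP11B2, each incubated with [4-14C]-11-deoxycorticosterone (100 nM) and inhibitor at no fewer than three concentrations; steroids extracted into ethyl acetate and quantified by HPTLC with phosphoimaging.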
# CYP17 = biological target: T3, CYP17 (Homo sapiens, UniProt P05093); assay: In vitro inhibition of human CYP17 expressed in Escherichia coli incubated with 2.5 uM of substrate progesterone in presence of 2.5 uM of compound; conditions: probe progesterone
# T3 sequence (P05093 whole entry): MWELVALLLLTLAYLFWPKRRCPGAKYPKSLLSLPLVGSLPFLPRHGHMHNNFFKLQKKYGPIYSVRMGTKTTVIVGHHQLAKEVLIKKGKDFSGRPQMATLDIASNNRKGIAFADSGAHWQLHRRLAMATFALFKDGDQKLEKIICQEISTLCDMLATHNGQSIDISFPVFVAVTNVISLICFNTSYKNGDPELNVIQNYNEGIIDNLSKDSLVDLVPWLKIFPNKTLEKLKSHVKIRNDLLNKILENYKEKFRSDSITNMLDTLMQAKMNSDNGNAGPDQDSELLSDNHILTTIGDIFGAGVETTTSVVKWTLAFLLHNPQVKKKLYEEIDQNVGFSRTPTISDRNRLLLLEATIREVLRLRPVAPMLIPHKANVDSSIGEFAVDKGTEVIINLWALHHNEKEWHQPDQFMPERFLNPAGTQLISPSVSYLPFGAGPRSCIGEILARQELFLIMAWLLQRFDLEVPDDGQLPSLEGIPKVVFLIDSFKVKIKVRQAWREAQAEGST
# [3] = biological target: T4, Cytochrome P450 11B1, mitochondrial (Homo sapiens, UniProt P15538); assay: In vitro inhibitory concentration against human CYP11B1 expressed in V79 MZh hamster fibroblasts incubated with 100 nM of substrate deoxy-corticosterone in presence of the compound
# T4 sequence (P15538 whole entry): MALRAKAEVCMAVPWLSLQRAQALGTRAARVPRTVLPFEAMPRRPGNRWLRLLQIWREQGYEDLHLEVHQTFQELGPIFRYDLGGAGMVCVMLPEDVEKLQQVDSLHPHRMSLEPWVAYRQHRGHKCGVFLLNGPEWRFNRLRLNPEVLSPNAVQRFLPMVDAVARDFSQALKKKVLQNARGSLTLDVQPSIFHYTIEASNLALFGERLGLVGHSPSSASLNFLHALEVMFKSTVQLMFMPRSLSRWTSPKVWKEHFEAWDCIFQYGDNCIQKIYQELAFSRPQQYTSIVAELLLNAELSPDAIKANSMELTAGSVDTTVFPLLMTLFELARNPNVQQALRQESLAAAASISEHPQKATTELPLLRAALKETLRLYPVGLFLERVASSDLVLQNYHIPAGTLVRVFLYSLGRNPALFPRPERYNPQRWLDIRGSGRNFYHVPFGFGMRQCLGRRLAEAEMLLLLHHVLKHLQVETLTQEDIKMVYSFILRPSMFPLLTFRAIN
SMILES,IC50 (Aromatase) [nM],inhibition at 0.5 µM [1] [%],IC50 [2] [nM],Selectivity ratio (Homo sapiens),inhibition at 2.5 µM (CYP17) [%],IC50 [3] [nM]
C(=C(c1ccccc1)c1ccccc1)c1cccnc1,3630,5,9,–,–,–
COc1ccc2c(c1)CCC/C2=C\c1cccnc1,–,–,–,15.8,20,–
Cc1cccc2c1CC/C2=C\c1cccnc1,–,–,–,7.1,40,–
COc1ccc2c(c1)CC/C2=C\c1ccncc1,–,11,59,–,–,–
Cc1ccc2c(c1)/C(=C/c1ccncc1)CC2,1280,41,4,–,–,–
Fc1ccc2c(c1)CC/C2=C\c1ccnc2ccccc12,> 36000,0,20,–,–,–
Cc1ccc2c(c1)/C(=C\c1ccncc1)CC2,1710,46,8,–,–,–
C(=C1/CC(c2ccccc2)c2ccccc21)/c1cccnc1 (configuration not stated),4060,0,3,–,–,–
CCOc1ccc2c(c1)CC/C2=C\c1cccnc1,–,–,–,30,13,–
Brc1ccc2c(c1)CC/C2=C/c1cccnc1,–,–,–,1.9,24,–
C(=C1\CCCc2ccccc21)/c1cccnc1,–,–,–,10.1,24,–
COc1cc2c(cc1OC)/C(=C/c1cccnc1)CCC2,980,5,–,–,6,–
COc1ccc2c(c1)/C(=C\c1ccncc1)CC2,–,24,26,–,–,–
Fc1ccc2c(c1)CC/C2=C\c1cccc2ncccc12,> 36000,0,14,–,–,–
COc1cccc2c1/C(=C/c1cccnc1)CC2,–,–,–,35.4,5,–
Brc1ccc2c(c1)CC/C2=C\c1cccnc1,–,–,–,52.4,16,–

SMILES,IC50 (Aromatase) [nM],inhibition at 0.5 µM [1] [%],IC50 [2] [nM],Selectivity ratio (Homo sapiens),inhibition at 2.5 µM (CYP17) [%],IC50 [3] [nM]
COc1ccc2c(c1)CC/C2=C/c1cccnc1,–,–,26,30.4,49,–
CCOc1ccc2c(c1)CC/C2=C/c1cccnc1,–,–,–,10.9,6,–
COc1ccc2c(c1)CC/C2=C/c1cncs1,4830,17,5,–,–,–
COc1ccc2c(c1)CCC/C2=C/c1cccnc1,–,–,–,0.2,17,–
Fc1ccc2c(c1)CC/C2=C/c1cccc2ncccc12,> 36000,0,31,–,–,–
CC1C/C(=C\c2cccnc2)c2ccccc21 (configuration not stated),3680,47,–,–,–,–
Cc1ccc2c(c1)/C(=C\c1cccnc1)CC2,4600,43,–,–,2,–
Clc1cccc2c1CC/C2=C/c1cccnc1,–,–,31,21.1,32,–
Cc1cccc2c1CC/C2=C/c1cccnc1,12600,12,–,–,16,–
C(=C1c2ccccc2-c2ccccc21)c1cccnc1,4810,0,6,–,–,–
C(=C(c1ccccc1)c1ccccc1)c1ccncc1,100,32,22,–,–,–
Fc1ccc2c(c1)CC/C2=C/c1cccnc1,–,–,11,11.4,16,–
Clc1ccc2c(c1)CC/C2=C\c1ccncc1,–,–,1520,–,–,1520
Clc1ccc2c(c1)CC/C2=C/c1cccnc1,–,–,–,3.7,28,–
Clc1ccc2c(c1)CC/C2=C/c1ccncc1,1990,37,301,–,–,–

# Second part, led by results:
IC50 (Aromatase) [nM],inhibition at 0.5 µM [1] [%],IC50 [2] [nM],Selectivity ratio (Homo sapiens),inhibition at 2.5 µM (CYP17) [%],SMILES,IC50 [3] [nM]
800,31,22,–,–,COc1ccc2c(c1)CCC/C2=C\c1ccncc1,–
–,13,55,–,–,COc1ccc2c(c1)CC/C2=C/c1ccncc1,–
6360,29,–,–,5,COc1ccc2c(c1)/C(=C/c1cccnc1)CC2,–
–,–,22,32.5,9,C(=C1/CCCc2ccccc21)/c1cccnc1,–
1010,36,56,–,–,COc1ccc2c(c1)CCC/C2=C/c1ccncc1,–
90,29,11,–,–,COc1cc2c(cc1OC)/C(=C/c1ccncc1)CCC2,–
4330,18,17,–,–,COc1ccc2c(c1)CC/C2=C\c1cncs1,–
790,14,–,–,–,Fc1ccc2c(c1)CC/C2=C/c1cncnc1,–
> 36000,0,–,–,1,C(=C1/CCc2cc(OCc3ccccc3)ccc21)/c1cccnc1,–
–,–,–,36.9,42,Fc1cccc2c1CC/C2=C\c1cccnc1,–
–,–,–,56.6,26,Clc1ccc2c(c1)CC/C2=C\c1cccnc1,–
–,–,9,33.8,14,Clc1cccc2c1CC/C2=C\c1cccnc1,–
–,–,–,42.6,36,COc1ccc2c(c1)CC/C2=C\c1cccnc1,–
–,26,3,–,–,COc1ccc2c(c1)/C(=C/c1ccncc1)CC2,–
2740,6,5,–,–,C(=C1c2ccccc2-c2ccccc21)c1ccncc1,–
–,–,–,–,5,N#Cc1ccc(C2CCCc3cncn32)cc1 (configuration not stated) [FADROZOLE],–
180,40,–,–,53,Fc1cccc2c1CC/C2=C/c1cccnc1,–
> 36000,0,14,–,–,Fc1ccc2c(c1)CC/C2=C/c1ccnc2ccccc12,–
–,–,7,44.4,17,Fc1ccc2c(c1)CC/C2=C\c1cccnc1,–
–,–,8,–,–,C(=C1/CCc2ccccc21)/c1ccncc1,–
3930,27,–,–,3,Cc1ccc2c(c1)/C(=C/c1cccnc1)CC2,–
